Measurements from ChEMBL document CHEMBL2429718, “MT-Stabilizer, Dictyostatin, Exhibits Prolonged Brain Retention and Activity: Potential Therapeutic Implications” (ACS Med Chem Lett, 2013).
Calls of active or inactive are those of the source. The rule behind the calls is not given here.

Columns and labels:
[1] = Plasma concentration in CD1 mouse at 5 mg/kg, ip administered as single dose at 4 hrs; assay type: ADME, organism-based; set-up: dose 5 mg/kg, route intraperitoneal
Outline: (§1)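 CD1 mice received one i.p. dose of 5 mg/kg. Blood and brain were taken from groups of animals at several times after dosing, with n = 3 mice per time point, and compound levels were measured in plasma and brain. Exposure was expressed as AUC over 0.25–4 h. Concentrations at 4 h and 16 h are given as mean ± SD.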

[2] = Fraction unbound in CD1 mouse brain at 5 mg/kg, ip administered as single dose; assay type: ADME, organism-based; set-up: dose 5 mg/kg, route intraperitoneal; conditions: in vivo
[3] = AUC (0.25 to 4 hrs) in CD1 mouse plasma at 5 mg/kg, ip administered as single dose at 4 hrs; assay type: ADME, organism-based; set-up: time 0.25-4 hr, dose 5 mg/kg, route intraperitoneal; outline: as §1
[4] = AUC (0.5 to 16 hrs) in CD1 mouse brain at 5 mg/kg, ip administered as single dose at 4 hrs; assay type: ADME, organism-based; set-up: time 0.5-16 hr, dose 5 mg/kg, route intraperitoneal
Plasma [5] = experiment: Fraction unbound in CD1 mouse plasma at 5 mg/kg, ip dministered as single dose; assay type: ADME, organism-based; set-up: dose 5 mg/kg, route intraperitoneal; conditions: in vivo
Brain = experiment: Stabilization of microtubule brain in CD1 mouse assessed as increase in acetylated alpha-tubulin at 5 mg/kg, ip administered as single dose measured after 7 days relative to vehicle-treated control; assay type: functional, organism-based; set-up: dose 5 mg/kg
Outline: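 Wild-type mice received one i.p. dose of 5 mg/kg, with DMSO as vehicle control, and 3 mice per treatment. Brains were collected 7 days later and the acetylated α-tubulin to α-tubulin ratio was measured. The mean ratio of treated mice was normalized to that of vehicle-treated mice.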

HEK293 [6] = experiment: Stabilization of microtubule in HEK293 cells assessed as increase in acetylated alpha-tubulin at 1to 10 nM after 4 hrs by ELISA; assay type: cell-based; conditions: Homo sapiens
Outline: (§2)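 In HEK293 cells, microtubule stabilization was read as compound-induced elevation of acetylated α-tubulin. Compounds were tested across a concentration series that included 1, 10 and 100 nM, with n = 4 per condition. Values are given as mean ± SEM.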

[7] = (§3) Plasma concentration in CD1 mouse at 5 mg/kg, ip administered as single dose at 16 hrs; assay type: ADME, organism-based; set-up: dose 5 mg/kg, route intraperitoneal; conditions: CD1, mouse, plasma; outline: as §1
[8] = Drug uptake in CD1 mouse brain at 5 mg/kg, ip administered as single dose at 16 hrs; assay type: ADME, organism-based; set-up: dose 5 mg/kg, route intraperitoneal; conditions: read-out: Drug uptake; outline: as §1
HEK293 [9] = experiment: Stabilization of microtubule in HEK293 cells assessed as increase in acetylated alpha-tubulin after 4 hrs by ELISA; assay type: cell-based; conditions: Homo sapiens; outline: as §2
[10] = Drug uptake in CD1 mouse brain at 5 mg/kg, ip administered as single dose at 4 hrs; assay type: ADME, organism-based; set-up: dose 5 mg/kg, route intraperitoneal; conditions: read-out: Drug uptake; outline: as §1
[11] = AUC (0.25 to 4 hrs) in CD1 mouse brain at 5 mg/kg, ip administered as single dose at 4 hrs; assay type: ADME, organism-based; set-up: time upper 4 hr, time lower 0.25 hr, dose 5 mg/kg, route intraperitoneal; outline: as §1
HEK293 [12] = experiment: Stabilization of microtubule in HEK293 cells assessed as increase in acetylated alpha-tubulin at 100 nM after 4 hrs by ELISA; assay type: cell-based; conditions: Homo sapiens; outline: as §2
Plasma [13] = experiment: as §3; assay type: ADME, organism-based; set-up: dose 5 mg/kg, route intraperitoneal; conditions: mouse, in vivo, 16 h, BLD = below limit of detection; outline: as §1

SMILES | concentration at 4 h [1] | Fu [2] | AUC(0-t) at 4 h [3] | AUC(0-t) [4] | Fu (Plasma [5]) | Activity (Brain) | Activity (HEK293 [6]) | concentration at 16 h [7] | concentration at 16 h [8] | Activity (HEK293 [9]) | concentration at 4 h [10] | AUC(0-t) at 4 h [11] | Activity (HEK293 [12]) | Cp (Plasma [13])
C=C/C=C\[C@H](C)[C@@H]1OC(=O)/C=C\C=C\[C@@H](C)[C@@H](O)C[C@H](O)/C=C\[C@H](C)[C@H](O)[C@@H](C)C[C@@H](C)CC[C@@H](O)[C@@H]1C [DICTYOSTATIN] | 83 nM | 0.5% | 5.54 µM·h | 6.25 µM·h | 0.9% | Active | Active | 77 nM | 383 nM | Dose-dependent effect | 412 nM |  |  | 
C=C/C=C\[C@H](C)[C@H](OC(N)=O)[C@@H](C)[C@H](O)[C@@H](C)C/C(C)=C\[C@H](C)[C@@H](O)[C@@H](C)/C=C\[C@@H](O)C[C@@H]1OC(=O)[C@H](C)[C@@H](O)[C@H]1C [DISERMOLIDE] |  |  | 0.439 µM·h |  |  |  |  |  |  | Dose-dependent effect |  | 0.112 µM·h |  | 
C/C1=C/C[C@@H](/C(C)=C/c2csc(C)n2)OC(=O)C[C@H](O)C(C)(C)C(=O)[C@H](C)[C@@H](O)[C@@H](C)CCC1 [EPOTHILONE D] | 19 nM |  |  |  |  |  |  |  | 111 nM | Dose-dependent effect | 161 nM |  | Active | BLD
